Data taken from ChEMBL document CHEMBL3871278, “Isolation of Coralmycins A and B, Potent Anti-Gram Negative Compounds from the Myxobacteria Corallococcus coralloides M23” (J Nat Prod, 2016).
≈ marks a conversion by molar mass, not a printed value. Where a name gives a salt, the structure may show the parent alone.

Columns and labels:
Escherichia coli [1] = assay: Antibacterial activity against Escherichia coli CCARM 1356 after 24 hrs by broth microdilution method; type: functional; conditions: CCARM 1356, 24 h
Summary of the method: (§1)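 Broth microdilution with triplicate serial 2-fold dilutions; inoculum 10^5 cells/mL at 0.2 mL/well. Strains were grown to mid-log phase and diluted 1000-fold. Media: Mueller-Hinton broth for most strains, nutrient broth for A. baumannii, Todd-Hewitt for S. pneumoniae. DMSO was at most 0.05% final. After 24 h at 37 °C, MIC = lowest concentration completely inhibiting growth, read by A650.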

Staphylococcus aureus [2] = assay: Antibacterial activity against methicillin-resistant Staphylococcus aureus CCARM 3167 after 24 hrs by broth microdilution method; type: functional; conditions: CCARM 3167, 24 h
Summary of the method: (§2)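 Strains grown to mid-log phase in Mueller-Hinton broth, diluted 1000-fold; 10^5 cells/mL in Mueller-Hinton broth exposed to serial 2-fold dilutions of compound from DMSO stocks (final DMSO ≤0.05%; 0.05% DMSO vehicle control; ciprofloxacin comparator). Incubated 24 h at 37 °C; growth read by absorbance at 650 nm. MIC = lowest concentration completely inhibiting growth, in triplicate.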

Staphylococcus aureus [3] = assay: Antibacterial activity against Staphylococcus aureus RN4220 after 24 hrs by broth microdilution method; type: functional; conditions: RN4220, 24 h; summary of the method: as §1
Staphylococcus aureus [4] = assay: Antibacterial activity against quinolone-resistant Staphylococcus aureus CCARM 3505 after 24 hrs by broth microdilution method; type: functional; conditions: CCARM 3505, 24 h; summary of the method: as §2
Streptococcus pneumoniae = assay: Antibacterial activity against Streptococcus pneumoniae KCTC 5412 after 24 hrs by broth microdilution method; type: functional; conditions: KCTC 5412, 24 h; summary of the method: as §1
Pseudomonas aeruginosa = assay: Antibacterial activity against Pseudomonas aeruginosa KCTC 2004 after 24 hrs by broth microdilution method; type: functional; conditions: KCTC 2004, 24 h; summary of the method: as §1
Staphylococcus aureus [5] = assay: Antibacterial activity against quinolone-resistant Staphylococcus aureus CCARM 3519 after 24 hrs by broth microdilution method; type: functional; conditions: CCARM 3519, 24 h; summary of the method: as §2
Klebsiella pneumoniae = assay: Antibacterial activity against Klebsiella pneumoniae KCTC 22057 after 24 hrs by broth microdilution method; type: functional; conditions: KCTC 22057, 24 h; summary of the method: as §1
Staphylococcus aureus [6] = assay: Antibacterial activity against methicillin-resistant Staphylococcus aureus CCARM 3506 after 24 hrs by broth microdilution method; type: functional; conditions: CCARM 3506, 24 h; summary of the method: as §2
Acinetobacter baumannii = assay: Antibacterial activity against Acinetobacter baumannii KCTC 2508 after 24 hrs by broth microdilution method; type: functional; conditions: KCTC 2508, 24 h; summary of the method: as §1
Escherichia coli [7] = assay: Antibacterial activity against Escherichia coli KCTC 1682 after 24 hrs by broth microdilution method; type: functional; conditions: KCTC 1682, 24 h; summary of the method: as §1
Enterococcus faecalis = assay: Antibacterial activity against Enterococcus faecalis KCTC 5191 after 24 hrs by broth microdilution method; type: functional; conditions: KCTC 5191, 24 h; summary of the method: as §1
[8] = Cytotoxicity against human HepG2 cells assessed as cell growth inhibition at 50 ug/ml after 48 hrs by SRB assay; type: toxicity, cell-based; conditions: hepg2, 48 h
Summary of the method: (§3)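 Single-concentration test at 50 μg/mL for 48 h. HepG2, MRC-9 or MCF10A cells (under passage 20) were grown in RPMI 1640 with 10% newborn calf serum and seeded at 1 × 10^4 cells/well one day before treatment. Growth inhibition was read by sulforhodamine B assay.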

[9] = Cytotoxicity against human MCF10A cells assessed as cell growth inhibition at 50 ug/ml after 48 hrs by SRB assay; type: toxicity, cell-based; conditions: mcf-10a; summary of the method: as §3
[10] = Cytotoxicity against human MRC9 cells assessed as cell growth inhibition at 50 ug/ml after 48 hrs by SRB assay; type: toxicity, cell-based; conditions: mrc9, 48 h; summary of the method: as §3
[11] = Cytotoxicity against human HepG2 cells assessed as cell growth inhibition after 48 hrs by SRB assay; type: toxicity, cell-based
Summary of the method: (§4)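 HepG2, MRC-9 or MCF10A cells (under passage 20) were grown in RPMI 1640 with 10% newborn calf serum and seeded at 1 × 10^4 cells/well one day before treatment. Compounds were applied at various concentrations for 48 h. Viability was measured by sulforhodamine B staining, and GI50 was calculated from the dose-response.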

[12] = Cytotoxicity against human MCF10A cells assessed as cell growth inhibition after 48 hrs by SRB assay; type: toxicity, cell-based, MCF-10A; summary of the method: as §4
[13] = Cytotoxicity against human MRC9 cells assessed as cell growth inhibition after 48 hrs by SRB assay; type: toxicity, cell-based; summary of the method: as §4

| Structure (SMILES) | MIC (Escherichia coli [1]) [µg/mL] | MIC (Staphylococcus aureus [2]) [µg/mL] | MIC (Staphylococcus aureus [3]) [µg/mL] | MIC (Staphylococcus aureus [4]) [µg/mL] | MIC (Streptococcus pneumoniae) [µg/mL] | MIC (Pseudomonas aeruginosa) [µg/mL] | MIC (Staphylococcus aureus [5]) [µg/mL] | MIC (Klebsiella pneumoniae) [µg/mL] | MIC (Staphylococcus aureus [6]) [µg/mL] | MIC (Acinetobacter baumannii) [µg/mL] | MIC (Escherichia coli [7]) [µg/mL] | MIC (Enterococcus faecalis) [µg/mL] | Activity [8] | Activity [9] | Activity [10] | GI50 at 48 h [11] [µg/mL] | GI50 at 48 h [12] [µg/mL] | GI50 at 48 h [13] [µg/mL] |
| --- | --- | --- | --- | --- | --- | --- | --- | --- | --- | --- | --- | --- | --- | --- | --- | --- | --- | --- |
| CO[C@@H](C(N)=O)[C@H](NC(=O)c1ccc(NC(=O)c2ccc([N+](=O)[O-])cc2)cc1)C(=O)Nc1ccc(C(=O)Nc2ccc(C(=O)Nc3ccc(C(=O)O)c(O)c3OC(C)C)c(O)c2OC(C)C)cc1 | 0.125 (≈ 0.134 µM) | 0.015 (≈ 0.016 µM) | 0.015 (≈ 0.016 µM) | 0.125 (≈ 0.134 µM) | 0.25 (≈ 0.267 µM) | 4 (≈ 4.27 µM) | 0.25 (≈ 0.267 µM) | 2 (≈ 2.14 µM) | 0.015 (≈ 0.016 µM) | 0.125 (≈ 0.134 µM) | 0.125 (≈ 0.134 µM) | 0.03 (≈ 0.0321 µM) | – | – | – | – | – | – |
| CO[C@H](C(=O)O)[C@H](NC(=O)c1ccc(NC(=O)c2ccc([N+](=O)[O-])cc2)cc1)C(=O)Nc1ccc(C(=O)Nc2ccc(C(=O)Nc3ccc(C(=O)O)cc3OC(C)C)c(O)c2OC(C)C)cc1 | 16 (≈ 17.4 µM) | 1 (≈ 1.09 µM) | 2 (≈ 2.17 µM) | – | > 16 | > 16 | – | > 16 | 1 (≈ 1.09 µM) | 4 (≈ 4.34 µM) | 4 (≈ 4.34 µM) | 4 (≈ 4.34 µM) | – | – | – | – | – | – |
| CO[C@@H](C(N)=O)[C@H](NC(=O)c1ccc(NC(=O)c2ccc([N+](=O)[O-])cc2)cc1)C(=O)Nc1ccc(C(=O)Nc2ccc(C(=O)Nc3ccc(C(=O)O)cc3OC(C)C)c(O)c2OC(C)C)cc1 | 1 (≈ 1.09 µM) | 0.125 (≈ 0.136 µM) | 0.063 (≈ 0.0685 µM) | 1 (≈ 1.09 µM) | 2 (≈ 2.17 µM) | 8 (≈ 8.7 µM) | 2 (≈ 2.17 µM) | 8 (≈ 8.7 µM) | 0.125 (≈ 0.136 µM) | 0.25 (≈ 0.272 µM) | 0.5 (≈ 0.544 µM) | 0.125 (≈ 0.136 µM) | Non-Toxic | Non-Toxic | Non-Toxic | – | – | – |
| O=C(O)c1cn(C2CC2)c2cc(N3CCNCC3)c(F)cc2c1=O [CIPROFLOXACIN] | 64 (≈ 193 µM) | 2 (≈ 6.04 µM) | – | 128 (≈ 386 µM) | – | 0.06 (≈ 0.181 µM) | 128 (≈ 386 µM) | 0.006 (≈ 0.0181 µM) | – | 0.125 (≈ 0.377 µM) | – | 0.5 (≈ 1.51 µM) | – | – | – | – | – | – |
| COc1cccc2c1C(=O)c1c(O)c3c(c(O)c1C2=O)C[C@@](O)(C(=O)CO)C[C@@H]3O[C@H]1C[C@H](N)[C@H](O)[C@H](C)O1 [DOXORUBICIN HYDROCHLORIDE] | – | – | – | – | – | – | – | – | – | – | – | – | – | – | – | 0.04 to 0.08 | 0.04 to 0.08 | 0.04 to 0.08 |
